From publication PMC7004521 (Cancer Science, 2019)

Assay: Adverse events suspected to be study drug related, phase 1 study
Type: in vivo, human
Summary of the method: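 Adult patients with advanced solid tumours and confirmed MET dysregulation took oral capsules twice daily from 100 up to 600 mg in escalation, or 400 mg bid tablets, in 28-day cycles. Expansion was 600 mg bid capsules, with a switch to 400 mg bid tablets allowed. Patients were included if they had ≥1 dose and ≥1 valid post-baseline safety assessment. Events were graded by CTCAE v4.0.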

[1] = drug-related, escalation 600 mg bid n=8
[2] = drug-related, escalation 100-350 mg bid n=16
[3] = drug-related, expansion RP2D HCC n=11
[4] = drug-related, expansion RP2D gastric cancer n=9
[5] = drug-related, expansion RP2D other n=18

CNC(=O)c1ccc(-c2cnc3ncc(Cc4ccc5ncccc5c4)n3n2)cc1F [capmatinib]
2 (18) n (%): Decreased appetite, all grades [3] | Lipase increased, all grades [3] | Lipase increased, grade 3/4 [3]
1 (11) n (%): ALT increased, all grades [4] | ALT increased, grade 3/4 [4] | AST increased, all grades [4] | Fatigue, grade 3/4 [4] | Headache, all grades [4] | Thrombocytopenia, all grades [4] | Thrombocytopenia, grade 3/4 [4]
6 (33) n (%): Nausea, all grades [5]
2 (13) n (%): Amylase increased, all grades [2] | Blood creatinine increased, all grades [2] | Constipation, all grades [2] | Diarrhea, all grades [2] | Fatigue, grade 3/4 [2] | Hypophagia, all grades [2] | Hypophagia, grade 3/4 [2] | Myalgia, all grades [2]
2 (11) n (%): AST increased, all grades [5] | Decreased appetite, all grades [5] | Dyspepsia, all grades [5] | Localized edema, all grades [5] | Maculo‐papular rash, all grades [5] | Myalgia, all grades [5]
3 (17) n (%): Diarrhea, all grades [5] | Fatigue, all grades [5]
5 (46) n (%): Nausea, all grades [3]
5%: lipase increase, grade 3 or 4 (suspected study drug‐related, dose‐expansion cohorts)
3 (19) n (%): Blood bilirubin increased, all grades [2] | Fatigue, all grades [2] | Hypoalbuminemia, all grades [2] | Nausea, all grades [2] | Peripheral edema, all grades [2]
1 (6) n (%): AST increased, all grades [2] | Amylase increased, grade 3/4 [2] | Blood bilirubin increased, grade 3/4 [2] | Decreased appetite, grade 3/4 [2] | Headache, all grades [2] | Hypoalbuminemia, grade 3/4 [2] | Lipase increased, all grades [2] | Lipase increased, grade 3/4 [2] | Odynophagia, all grades [2] | Peripheral edema, grade 3/4 [2] | Pyrexia, all grades [2] | Thrombocytopenia, all grades [2] | Total protein decreased, all grades [2] | Upper abdominal pain, all grades [2] | ALT increased, all grades [5] | ALT increased, grade 3/4 [5] | Asthenia, all grades [5] | Blood creatinine increased, all grades [5] | Constipation, all grades [5] | Dizziness, all grades [5] | Hypoalbuminemia, all grades [5] | Lipase increased, all grades [5] | Stomatitis, all grades [5]
3 (33) n (%): Fatigue, all grades [4] | Peripheral edema, all grades [4]
3 (27) n (%): Fatigue, all grades [3] | Peripheral edema, all grades [3] | Vomiting, all grades [3]
1 (9) n (%): AST increased, all grades [3] | AST increased, grade 3/4 [3] | Asthenia, all grades [3] | Blood creatinine increased, all grades [3] | Blood creatinine increased, grade 3/4 [3] | Dizziness, all grades [3] | Nausea, grade 3/4 [3] | Thrombocytopenia, all grades [3] | Vomiting, grade 3/4 [3]
3 (38) n (%): Nausea, all grades [1] | Vomiting, all grades [1]
1 (13) n (%): Peripheral edema, all grades [1] | Stomatitis, all grades [1] | Total protein decreased, all grades [1]
4 (25) n (%): Asthenia, all grades [2] | Vomiting, all grades [2]
4 (22) n (%): Peripheral edema, all grades [5] | Vomiting, all grades [5]
4 (36) n (%): Diarrhea, all grades [3]
5 (31) n (%): Decreased appetite, all grades [2]
0 n (%): Hypoalbuminemia, grade 3/4 [1] | Hypophagia, all grades [1] | Hypophagia, grade 3/4 [1] | Lipase increased, all grades [1] | Lipase increased, grade 3/4 [1] | Maculo‐papular rash, all grades [1] | Maculo‐papular rash, grade 3/4 [1] | Myalgia, all grades [1] | Myalgia, grade 3/4 [1] | Nausea, grade 3/4 [1] | Odynophagia, all grades [1] | Odynophagia, grade 3/4 [1] | Peripheral edema, grade 3/4 [1] | Pyrexia, all grades [1] | Pyrexia, grade 3/4 [1] | Stomatitis, grade 3/4 [1] | Thrombocytopenia, all grades [1] | Thrombocytopenia, grade 3/4 [1] | Total protein decreased, grade 3/4 [1] | Upper abdominal pain, all grades [1] | Upper abdominal pain, grade 3/4 [1] | Vomiting, grade 3/4 [1] | ALT increased, all grades [2] | ALT increased, grade 3/4 [2] | Asthenia, grade 3/4 [2] | Blood creatinine increased, grade 3/4 [2] | Constipation, grade 3/4 [2] | Diarrhea, grade 3/4 [2] | Dizziness, all grades [2] | Dizziness, grade 3/4 [2] | Dyspepsia, all grades [2] | Dyspepsia, grade 3/4 [2] | Headache, grade 3/4 [2] | Maculo‐papular rash, all grades [2] | Maculo‐papular rash, grade 3/4 [2] | Myalgia, grade 3/4 [2] | Nausea, grade 3/4 [2] | Odynophagia, grade 3/4 [2] | Pyrexia, grade 3/4 [2] | Stomatitis, all grades [2] | Stomatitis, grade 3/4 [2] | Thrombocytopenia, grade 3/4 [2] | Total protein decreased, grade 3/4 [2] | Upper abdominal pain, grade 3/4 [2] | Vomiting, grade 3/4 [2] | ALT increased, all grades [3] | ALT increased, grade 3/4 [3] | Amylase increased, all grades [3] | Amylase increased, grade 3/4 [3] | Asthenia, grade 3/4 [3] | Blood bilirubin increased, all grades [3] | Blood bilirubin increased, grade 3/4 [3] | Constipation, all grades [3] | Constipation, grade 3/4 [3] | Decreased appetite, grade 3/4 [3] | Diarrhea, grade 3/4 [3] | Dizziness, grade 3/4 [3] | Dyspepsia, all grades [3] | Dyspepsia, grade 3/4 [3] | Fatigue, grade 3/4 [3] | Headache, all grades [3] | Headache, grade 3/4 [3] | Hypoalbuminemia, all grades [3] | Hypoalbuminemia, grade 3/4 [3] | Localized edema, all grades [3] | Localized edema, grade 3/4 [3] | Maculo‐papular rash, all grades [3] | Maculo‐papular rash, grade 3/4 [3] | Myalgia, all grades [3] | Myalgia, grade 3/4 [3] | Odynophagia, all grades [3] | Odynophagia, grade 3/4 [3] | Peripheral edema, grade 3/4 [3] | Pyrexia, all grades [3] | Pyrexia, grade 3/4 [3] | Stomatitis, all grades [3] | Stomatitis, grade 3/4 [3] | Thrombocytopenia, grade 3/4 [3] | Total protein decreased, all grades [3] | Total protein decreased, grade 3/4 [3] | Upper abdominal pain, all grades [3] | Upper abdominal pain, grade 3/4 [3] | Amylase increased, all grades [4] | Amylase increased, grade 3/4 [4] | Asthenia, all grades [4] | Asthenia, grade 3/4 [4] | Blood bilirubin increased, all grades [4] | Blood bilirubin increased, grade 3/4 [4] | Blood creatinine increased, all grades [4] | Blood creatinine increased, grade 3/4 [4] | Constipation, all grades [4] | Constipation, grade 3/4 [4] | Decreased appetite, all grades [4] | Decreased appetite, grade 3/4 [4] | Diarrhea, all grades [4] | Diarrhea, grade 3/4 [4] | Dizziness, all grades [4] | Dizziness, grade 3/4 [4] | Dyspepsia, all grades [4] | Dyspepsia, grade 3/4 [4] | Headache, grade 3/4 [4] | Hypoalbuminemia, all grades [4] | Hypoalbuminemia, grade 3/4 [4] | Lipase increased, all grades [4] | Lipase increased, grade 3/4 [4] | Localized edema, all grades [4] | Localized edema, grade 3/4 [4] | Maculo‐papular rash, all grades [4] | Maculo‐papular rash, grade 3/4 [4] | Myalgia, all grades [4] | Myalgia, grade 3/4 [4] | Nausea, all grades [4] | Nausea, grade 3/4 [4] | Odynophagia, all grades [4] | Odynophagia, grade 3/4 [4] | Peripheral edema, grade 3/4 [4] | Pyrexia, all grades [4] | Pyrexia, grade 3/4 [4] | Stomatitis, all grades [4] | Stomatitis, grade 3/4 [4] | Total protein decreased, all grades [4] | Total protein decreased, grade 3/4 [4] | Upper abdominal pain, all grades [4] | Upper abdominal pain, grade 3/4 [4] | Vomiting, all grades [4] | Vomiting, grade 3/4 [4] | Amylase increased, all grades [5] | Amylase increased, grade 3/4 [5] | Asthenia, grade 3/4 [5] | Blood bilirubin increased, all grades [5] | Blood bilirubin increased, grade 3/4 [5] | Blood creatinine increased, grade 3/4 [5] | Constipation, grade 3/4 [5] | Decreased appetite, grade 3/4 [5] | Diarrhea, grade 3/4 [5] | Dizziness, grade 3/4 [5] | Dyspepsia, grade 3/4 [5] | Fatigue, grade 3/4 [5] | Headache, all grades [5] | Headache, grade 3/4 [5] | Hypoalbuminemia, grade 3/4 [5] | Lipase increased, grade 3/4 [5] | Localized edema, grade 3/4 [5] | Maculo‐papular rash, grade 3/4 [5] | Myalgia, grade 3/4 [5] | Nausea, grade 3/4 [5] | Odynophagia, all grades [5] | Odynophagia, grade 3/4 [5] | Peripheral edema, grade 3/4 [5] | Pyrexia, all grades [5] | Pyrexia, grade 3/4 [5] | Stomatitis, grade 3/4 [5] | Thrombocytopenia, all grades [5] | Thrombocytopenia, grade 3/4 [5] | Total protein decreased, all grades [5] | Total protein decreased, grade 3/4 [5] | Upper abdominal pain, all grades [5] | Upper abdominal pain, grade 3/4 [5] | Vomiting, grade 3/4 [5]
